Test results taken from ChEMBL document CHEMBL4028909, “Discovery of an Orally Bioavailable Benzofuran Analogue That Serves as a β-Amyloid Aggregation Inhibitor for the Potential Treatment of Alzheimer's Disease” (J Med Chem, 2018).
Activity calls are given as the source filed them. The rule behind the calls is not given here.

Molecular target: Amyloid-beta precursor protein (Homo sapiens) (UniProt P05067)
Test: Induction of HFIP-pretreated amyloid beta (1 to 42) (unknown origin) disaggregation after 48 hrs by silver staining-based SDS-PAGE analysis
Method in brief: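 Aβ aggregates were incubated with compound for 48 h, with congo red as positive control. Size distribution (monomer, dimer, trimer, high-molecular-weight species) was analysed by SDS-PAGE with silver staining at the start and at the end of incubation.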

Amyloid-beta precursor protein (Homo sapiens), sequence (P05067 whole entry): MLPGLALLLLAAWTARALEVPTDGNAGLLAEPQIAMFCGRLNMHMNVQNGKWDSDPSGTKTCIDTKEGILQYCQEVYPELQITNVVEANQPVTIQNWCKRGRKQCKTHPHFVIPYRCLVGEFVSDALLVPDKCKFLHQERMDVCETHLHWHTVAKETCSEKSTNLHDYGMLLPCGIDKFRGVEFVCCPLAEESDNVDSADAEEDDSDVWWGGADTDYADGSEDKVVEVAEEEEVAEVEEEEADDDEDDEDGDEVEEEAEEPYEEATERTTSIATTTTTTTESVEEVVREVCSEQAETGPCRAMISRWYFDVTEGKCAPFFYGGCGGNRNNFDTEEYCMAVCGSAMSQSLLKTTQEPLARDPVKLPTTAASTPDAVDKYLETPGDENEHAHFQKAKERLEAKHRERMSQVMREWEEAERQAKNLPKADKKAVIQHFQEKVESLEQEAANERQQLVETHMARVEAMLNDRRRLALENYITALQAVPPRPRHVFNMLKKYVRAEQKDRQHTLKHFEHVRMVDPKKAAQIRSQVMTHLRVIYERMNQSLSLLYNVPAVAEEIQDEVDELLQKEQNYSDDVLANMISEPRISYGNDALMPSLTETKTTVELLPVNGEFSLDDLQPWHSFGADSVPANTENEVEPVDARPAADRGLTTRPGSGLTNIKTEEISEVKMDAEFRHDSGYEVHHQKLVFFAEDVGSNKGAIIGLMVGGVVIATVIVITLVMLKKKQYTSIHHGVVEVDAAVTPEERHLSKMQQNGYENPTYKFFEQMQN

Activity: Active
SMILES: Nc1c(/N=N/c2ccc(-c3ccc(/N=N/c4cc(S(=O)(=O)O)c5ccccc5c4N)cc3)cc2)cc(S(=O)(=O)O)c2ccccc12
